≈ marks a conversion by molar mass, not a printed value.
Legend:
[1] = test system: Mycobacterium tuberculosis; test: Antimycobacterial activity against Mycobacterium tuberculosis H37Rv; format: functional
In short: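 Read-out is the minimum inhibitory concentration (MIC). Crude extracts are expressed in μg mL−1 and isolated constituents in μM. Isonicotinylhydrazine and rifampicin served as reference controls.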

MDA-MB-231 = test: Cytotoxicity against human MDA-MB-231 cells; format: functional, cell-based

SMILES | MIC [1] [µM] | EC50 (MDA-MB-231) [µM]
COc1ccc(-c2coc3cc(O)cc(O)c3c2=O)cc1OC | 102 (≈ 32 µg/mL) | 31.8
COc1ccc(/C=C/C(=O)c2c(O)cc(OC)c(OC)c2OC)cc1 | 92.9 (≈ 32 µg/mL) | 291
COc1ccc(-c2coc3cc(O)cc(O)c3c2=O)cc1CC=C(C)C | 36.9 (≈ 13 µg/mL) | 27.9
COc1cc(-c2coc3cc(O)cc(O)c3c2=O)cc(OC)c1OC | 93 (≈ 32 µg/mL) | 29
COc1ccc([C@@H]2CC(=O)c3c(cc(OC)c(OC)c3OC)O2)cc1 | 92.9 (≈ 32 µg/mL) | 291
COc1cc(OC)c([C@@H]2COc3cc4c(c(O)c3C2=O)C=CC(C)(C)O4)cc1OC | 67.6 (≈ 27.9 µg/mL) | 58
COc1c(O)cc(-c2coc3cc(O)cc(O)c3c2=O)cc1CC=C(C)C | 86.9 (≈ 32 µg/mL) | 77
COc1cc(-c2coc3cc(O)cc(O)c3c2=O)cc(CC=C(C)C)c1OC | 77.2 (≈ 29.5 µg/mL) | 49.4
C=C(C)/C=C/c1cc(-c2coc3cc(O)cc(O)c3c2=O)cc(O)c1OC | 87.4 (≈ 32 µg/mL) | 13
COc1cc(OC)c(C2COc3cc(O)cc(O)c3C2=O)cc1OC (stereo not given) | 92.5 (≈ 32 µg/mL) | 275
COc1cc2c(cc1CC=C(C)C)[C@@H]1Oc3cc(O)ccc3[C@@H]1CO2 | 90.8 (≈ 30.7 µg/mL) | 
CC1(C)C=Cc2c(cc3occ(-c4ccc(O)cc4O)c(=O)c3c2O)O1 | 90.9 (≈ 32 µg/mL) | 16.9
COc1c(CC=C(C)C)cc([C@@H]2CC(=O)c3c(O)cc(O)cc3O2)cc1CC=C(C)C | 49.5 (≈ 20.9 µg/mL) | 21.6
COc1ccc(-c2cc(=O)c3c(OC)c(OC)c(OC)cc3o2)cc1 | 93.5 (≈ 32 µg/mL) | 292
CC(C)=CCc1cc([C@@H]2CC(=O)c3c(O)cc(O)cc3O2)cc(CC=C(C)C)c1O [ABYSSINONE V] | 78.3 (≈ 32 µg/mL) | 
COc1ccc([C@@H]2CC(=O)c3c(cc(OC)c(O)c3OC)O2)cc1 [HAMILTONE A] | 96.9 (≈ 32 µg/mL) | 201
NNC(=O)c1ccncc1 [ISONIAZID] | 0.3 (≈ 0.0411 µg/mL) | 
C=C(C)[C@@H]1CC[C@]2(C)CC[C@]3(C)[C@H](CC[C@@H]4[C@@]5(C)CC[C@H](O)C(C)(C)[C@@H]5CC[C@]43C)[C@@H]12 [LUPEOL] |  | 209
CO[C@H]1/C=C/O[C@@]2(C)Oc3c(C)c(O)c4c(O)c(c(/C=N/N5CCN(C)CC5)c(O)c4c3C2=O)NC(=O)/C(C)=C\C=C\[C@H](C)[C@H](O)[C@@H](C)[C@@H](O)[C@@H](C)[C@H](OC(C)=O)[C@@H]1C [RIFAMPIN] | 0.09 (≈ 0.0741 µg/mL) | 
COc1ccc(-c2cc(=O)c3c(OC)c(OC)c(OC)cc3o2)cc1OC [SINENSETIN] | 85.9 (≈ 32 µg/mL) | 269
